Active and inactive are the calls of the source. No cut-off for these calls is given here.
What was measured:
[1] = target: T1, Histone-lysine N-methyltransferase 2A (Homo sapiens, UniProt Q03164); test: Inhibition of MLL1 (unknown origin) in human MV4-11 cells assessed as decrease in H3Kme1 level at 1 to 10 uM measured after 7 days by Western blot analysis; assay type: cell-based; details: dose 1-10 µM, time 7.0 day
In short: (§1)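 MV4-11 cells exposed to 1, 2.5, 5 and 10 μM; H3K4me1/me2/me3 assessed by Western blot with histone H3 as loading control. Blots blocked in 1% BSA 1 h, primary antibody overnight at 4 °C, DyLight 800 secondary 1 h at 37 °C, infrared imaging.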

[2] = target: Histone-lysine N-methyltransferase 2A/WDR5 (Homo sapiens, UniProt P61964); test: Inhibition of MLL1-WDR5 (unknown origin) protein-protein interaction using Thr-FAM as probe by fluorescence polarization competition assay
In short: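 Competitive FP with WDR5 and 10mer-Thr-FAM probe in 100 mM KH2PO4, 25 mM KCl, 0.01% Triton X-100, pH 6.5; read at λex 485 ± 25 nm, λem 535 ± 25 nm. IC50 from three independent replicates ± SD.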

[3] = target: T2, Histone-lysine N-methyltransferase EHMT2 (Homo sapiens, UniProt Q96KQ7); test: Inhibition of G9a (unknown origin) assessed as effect on H3K9 methylation incubated for 30 mins by Alphascreen assay
T2 sequence (Q96KQ7 whole entry): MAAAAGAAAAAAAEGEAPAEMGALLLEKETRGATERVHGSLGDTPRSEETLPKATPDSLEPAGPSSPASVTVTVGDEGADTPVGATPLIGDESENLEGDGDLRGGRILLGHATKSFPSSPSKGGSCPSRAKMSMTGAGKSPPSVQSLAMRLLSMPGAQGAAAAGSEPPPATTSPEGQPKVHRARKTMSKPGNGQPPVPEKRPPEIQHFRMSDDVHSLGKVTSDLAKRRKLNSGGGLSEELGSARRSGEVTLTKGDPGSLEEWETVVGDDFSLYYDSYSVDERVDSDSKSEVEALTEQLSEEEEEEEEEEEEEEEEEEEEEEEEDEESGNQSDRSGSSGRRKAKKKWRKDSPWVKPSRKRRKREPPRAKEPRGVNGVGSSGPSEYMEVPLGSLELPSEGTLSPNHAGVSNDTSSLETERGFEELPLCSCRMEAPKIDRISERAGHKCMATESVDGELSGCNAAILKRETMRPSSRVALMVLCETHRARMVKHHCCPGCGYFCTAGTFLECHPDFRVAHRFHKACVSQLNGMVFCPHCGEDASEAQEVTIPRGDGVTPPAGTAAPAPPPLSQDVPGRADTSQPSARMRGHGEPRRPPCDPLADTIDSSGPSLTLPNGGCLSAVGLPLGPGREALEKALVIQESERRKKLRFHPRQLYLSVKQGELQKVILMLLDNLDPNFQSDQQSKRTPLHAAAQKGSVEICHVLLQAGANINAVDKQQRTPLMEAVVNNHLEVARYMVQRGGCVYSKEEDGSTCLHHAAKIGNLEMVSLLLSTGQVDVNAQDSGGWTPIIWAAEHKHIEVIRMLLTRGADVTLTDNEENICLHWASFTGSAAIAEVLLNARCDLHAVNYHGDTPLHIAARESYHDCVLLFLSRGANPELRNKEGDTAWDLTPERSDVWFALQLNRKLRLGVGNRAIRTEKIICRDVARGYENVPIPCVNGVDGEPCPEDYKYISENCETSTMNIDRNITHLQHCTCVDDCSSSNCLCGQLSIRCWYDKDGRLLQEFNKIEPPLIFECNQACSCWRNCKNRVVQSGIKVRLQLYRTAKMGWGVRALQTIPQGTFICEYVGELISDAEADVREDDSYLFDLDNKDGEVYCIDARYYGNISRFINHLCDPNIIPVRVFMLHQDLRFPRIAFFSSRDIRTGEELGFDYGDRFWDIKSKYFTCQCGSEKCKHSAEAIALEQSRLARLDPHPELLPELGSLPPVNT
In short: (§2)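 AlphaScreen: enzyme, SAM and compound mixed in 10 mM PBS for 30 min at room temperature; acceptor beads and substrate antibody added, 30 min at room temperature, then streptavidin donor beads; read on AlphaScreen reader.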

[4] = target: Histone-lysine N-methyltransferase, H3 lysine-79 specific (Homo sapiens, UniProt Q8TEK3); test: Inhibition of DOT1L (unknown origin) assessed as effect on H3K79 methylation incubated for 30 mins by Alphascreen assay; in short: as §2
[5] = Apparent clearance in Sprague-Dawley rat at 10 mg/kg, po measured upto 24 hrs by LC-MS/MS analysis; assay type: ADME, organism-based; details: in vivo
In short: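 Male SD rats, 6–8 weeks, 220 ± 30 g; single oral dose 10 mg/kg (n = 3). Plasma sampled at 0, 0.25, 0.5, 1, 2, 4, 6, 8 and 24 h, stored at −80 °C, quantified by LC-MS/MS; parameters reported as mean ± SEM.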

[6] = target: T1, Histone-lysine N-methyltransferase 2A; test: Inhibition of MLL1 (unknown origin) in human MV4-11 cells assessed as decrease in H3Kme3 level at 1 to 10 uM measured after 7 days by Western blot analysis; assay type: cell-based; in short: as §1

T1 sequence (Q03164 1-2718 limits assumed): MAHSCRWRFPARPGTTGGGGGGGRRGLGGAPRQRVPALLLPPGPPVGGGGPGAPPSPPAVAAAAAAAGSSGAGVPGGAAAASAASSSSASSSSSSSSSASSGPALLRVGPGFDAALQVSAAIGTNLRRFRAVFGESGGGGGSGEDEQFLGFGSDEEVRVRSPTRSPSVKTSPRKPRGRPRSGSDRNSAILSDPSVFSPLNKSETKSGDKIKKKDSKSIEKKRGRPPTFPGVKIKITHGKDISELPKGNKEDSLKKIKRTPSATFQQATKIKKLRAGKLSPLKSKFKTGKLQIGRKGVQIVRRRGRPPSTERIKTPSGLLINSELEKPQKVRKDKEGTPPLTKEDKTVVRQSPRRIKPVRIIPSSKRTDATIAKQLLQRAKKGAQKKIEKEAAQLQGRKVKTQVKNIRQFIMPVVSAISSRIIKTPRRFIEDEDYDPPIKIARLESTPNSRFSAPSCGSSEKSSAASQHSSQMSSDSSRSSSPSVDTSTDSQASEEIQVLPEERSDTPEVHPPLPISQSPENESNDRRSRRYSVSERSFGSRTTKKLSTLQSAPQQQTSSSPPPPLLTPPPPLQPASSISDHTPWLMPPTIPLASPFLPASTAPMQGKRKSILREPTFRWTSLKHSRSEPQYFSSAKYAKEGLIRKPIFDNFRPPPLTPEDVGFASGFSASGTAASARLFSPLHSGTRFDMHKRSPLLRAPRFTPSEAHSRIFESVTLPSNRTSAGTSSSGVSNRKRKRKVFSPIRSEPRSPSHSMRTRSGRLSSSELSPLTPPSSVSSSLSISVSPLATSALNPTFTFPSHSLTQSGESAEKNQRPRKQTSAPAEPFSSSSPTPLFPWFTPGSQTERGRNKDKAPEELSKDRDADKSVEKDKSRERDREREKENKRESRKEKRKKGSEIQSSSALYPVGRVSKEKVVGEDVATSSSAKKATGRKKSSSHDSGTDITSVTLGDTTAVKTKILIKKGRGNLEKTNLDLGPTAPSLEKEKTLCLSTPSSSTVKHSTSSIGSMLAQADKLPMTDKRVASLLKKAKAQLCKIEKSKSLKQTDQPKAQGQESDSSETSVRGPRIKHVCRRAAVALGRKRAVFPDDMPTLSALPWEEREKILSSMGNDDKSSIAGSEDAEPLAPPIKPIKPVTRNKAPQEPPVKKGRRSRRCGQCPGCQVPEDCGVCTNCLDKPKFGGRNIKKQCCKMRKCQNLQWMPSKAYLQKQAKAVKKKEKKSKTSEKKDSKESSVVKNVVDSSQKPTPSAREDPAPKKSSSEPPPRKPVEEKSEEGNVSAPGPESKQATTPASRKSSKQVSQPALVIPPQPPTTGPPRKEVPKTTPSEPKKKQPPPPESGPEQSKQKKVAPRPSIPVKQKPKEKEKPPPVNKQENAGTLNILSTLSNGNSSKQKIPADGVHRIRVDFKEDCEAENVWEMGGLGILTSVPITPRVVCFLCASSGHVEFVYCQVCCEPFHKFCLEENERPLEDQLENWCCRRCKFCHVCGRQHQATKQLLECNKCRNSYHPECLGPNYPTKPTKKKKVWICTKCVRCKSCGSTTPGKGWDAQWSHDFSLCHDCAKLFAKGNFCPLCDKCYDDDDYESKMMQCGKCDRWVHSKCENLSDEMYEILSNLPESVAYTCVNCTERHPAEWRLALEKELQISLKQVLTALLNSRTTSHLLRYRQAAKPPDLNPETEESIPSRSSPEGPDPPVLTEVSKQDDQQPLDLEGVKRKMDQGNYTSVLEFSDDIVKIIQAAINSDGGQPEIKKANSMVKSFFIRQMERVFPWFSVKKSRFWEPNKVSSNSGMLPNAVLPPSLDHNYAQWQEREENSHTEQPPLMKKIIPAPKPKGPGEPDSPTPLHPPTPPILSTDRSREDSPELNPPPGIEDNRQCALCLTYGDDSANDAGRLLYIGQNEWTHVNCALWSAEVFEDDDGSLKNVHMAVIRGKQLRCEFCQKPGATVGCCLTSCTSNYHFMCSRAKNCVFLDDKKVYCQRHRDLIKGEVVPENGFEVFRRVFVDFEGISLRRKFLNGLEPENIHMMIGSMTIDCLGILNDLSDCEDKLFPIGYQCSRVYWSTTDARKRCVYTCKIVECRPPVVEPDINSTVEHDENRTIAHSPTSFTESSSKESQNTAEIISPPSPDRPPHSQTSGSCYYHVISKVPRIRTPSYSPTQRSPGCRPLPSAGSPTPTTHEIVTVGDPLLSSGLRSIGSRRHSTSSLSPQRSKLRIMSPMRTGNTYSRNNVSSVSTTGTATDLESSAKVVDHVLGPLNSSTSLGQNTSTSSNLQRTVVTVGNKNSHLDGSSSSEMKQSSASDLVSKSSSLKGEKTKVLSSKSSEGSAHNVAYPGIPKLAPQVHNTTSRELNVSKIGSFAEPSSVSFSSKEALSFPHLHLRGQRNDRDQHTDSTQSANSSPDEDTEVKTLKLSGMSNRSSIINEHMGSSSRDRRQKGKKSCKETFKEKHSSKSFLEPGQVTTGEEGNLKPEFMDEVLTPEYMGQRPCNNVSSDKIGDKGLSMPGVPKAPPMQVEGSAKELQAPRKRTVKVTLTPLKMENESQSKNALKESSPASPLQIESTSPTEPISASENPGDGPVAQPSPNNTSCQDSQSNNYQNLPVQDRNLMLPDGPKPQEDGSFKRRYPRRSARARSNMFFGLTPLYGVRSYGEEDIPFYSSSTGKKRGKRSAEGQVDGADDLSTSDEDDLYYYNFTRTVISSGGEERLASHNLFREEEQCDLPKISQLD
T1 sequence (Q03164 2719-3969 limits assumed): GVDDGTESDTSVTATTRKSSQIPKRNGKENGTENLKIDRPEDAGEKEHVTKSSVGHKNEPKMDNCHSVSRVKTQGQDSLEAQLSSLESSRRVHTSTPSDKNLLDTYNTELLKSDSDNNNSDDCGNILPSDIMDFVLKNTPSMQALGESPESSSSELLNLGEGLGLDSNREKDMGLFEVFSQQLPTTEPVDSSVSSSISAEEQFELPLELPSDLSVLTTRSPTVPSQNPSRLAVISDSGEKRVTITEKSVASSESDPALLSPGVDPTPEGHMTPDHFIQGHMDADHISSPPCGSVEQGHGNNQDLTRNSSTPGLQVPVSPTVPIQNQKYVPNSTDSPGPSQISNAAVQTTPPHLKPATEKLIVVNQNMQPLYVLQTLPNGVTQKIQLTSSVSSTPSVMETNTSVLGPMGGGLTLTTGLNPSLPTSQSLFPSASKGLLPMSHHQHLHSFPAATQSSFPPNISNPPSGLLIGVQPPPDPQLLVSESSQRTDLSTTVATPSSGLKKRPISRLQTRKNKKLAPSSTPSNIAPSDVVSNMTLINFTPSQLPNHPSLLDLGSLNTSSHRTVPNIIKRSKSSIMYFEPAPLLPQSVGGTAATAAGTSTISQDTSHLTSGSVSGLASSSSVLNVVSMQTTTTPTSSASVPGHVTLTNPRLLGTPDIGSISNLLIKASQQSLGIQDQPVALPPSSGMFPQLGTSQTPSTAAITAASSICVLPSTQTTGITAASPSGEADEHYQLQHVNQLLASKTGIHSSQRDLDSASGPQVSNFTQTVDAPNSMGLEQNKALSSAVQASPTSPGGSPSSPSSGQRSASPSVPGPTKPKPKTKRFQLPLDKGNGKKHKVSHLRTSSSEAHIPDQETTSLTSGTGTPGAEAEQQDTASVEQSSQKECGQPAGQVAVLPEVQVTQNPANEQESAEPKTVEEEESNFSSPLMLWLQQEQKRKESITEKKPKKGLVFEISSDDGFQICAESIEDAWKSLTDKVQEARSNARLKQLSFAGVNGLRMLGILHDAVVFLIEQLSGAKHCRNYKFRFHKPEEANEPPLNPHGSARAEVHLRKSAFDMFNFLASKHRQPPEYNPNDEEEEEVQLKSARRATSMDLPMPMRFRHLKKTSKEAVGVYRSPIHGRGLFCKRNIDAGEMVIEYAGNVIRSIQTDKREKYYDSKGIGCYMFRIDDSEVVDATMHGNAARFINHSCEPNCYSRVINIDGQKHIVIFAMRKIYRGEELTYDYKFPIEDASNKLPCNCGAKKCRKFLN

CN1CCN(c2cc(F)c(-c3ccc(C(=O)N(C)C)cc3)cc2Nc2ncnc(Cl)c2N)CC1
inhibition [1]: Dose-Dependent Effect | IC50 [2]: 0.029 µM | IC50 [3]: > 100 µM | IC50 [4]: > 100 µM | CL/F [5]: 97.2 mL/min/kg | inhibition [6]: Active

Source: ChEMBL document CHEMBL5033998, “Discovery of DDO-2213 as a Potent and Orally Bioavailable Inhibitor of the WDR5-Mixed Lineage Leukemia 1 Protein-Protein Interaction for the Treatment of MLL Fusion Leukemia” (J Med Chem, 2021)
